A selection: hits, their analogues and other compounds. The true share with any hit is near 3.5%.
MrgX1 ag: activates human MrgX1 receptor signaling | Q96LB2 | MrgX1-HEK293 cells, Fluo-4 calcium fluorescence, agonist mode; hits give high values | B-score at 10 µM | hit rate 0.44% among 310,000;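 active = calcium response B-score plate-corrected fluorescence ratio at least 3 library SD, with starting fluorescence B-score inside 5 SD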
Target sequence (Q96LB2 whole entry, looked up): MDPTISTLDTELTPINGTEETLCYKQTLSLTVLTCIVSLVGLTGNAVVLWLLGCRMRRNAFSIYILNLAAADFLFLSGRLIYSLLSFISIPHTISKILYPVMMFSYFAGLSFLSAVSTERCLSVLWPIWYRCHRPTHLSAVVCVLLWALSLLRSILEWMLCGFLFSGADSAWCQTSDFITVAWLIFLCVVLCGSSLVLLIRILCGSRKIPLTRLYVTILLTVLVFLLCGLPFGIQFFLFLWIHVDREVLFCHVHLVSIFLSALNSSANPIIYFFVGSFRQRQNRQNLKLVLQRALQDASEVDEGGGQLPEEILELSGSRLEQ
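Test system: HEK293 cells stably expressing human MrgX1 receptor; Input: fifteen thousand cells per well; Dosing: compound delivered in addition one of three; Schedule: overnight seeding, then 1 h dark dye loading; Technique: Fluo-4 NW calcium fluorescence; Measure: B-scored fluorescence response ratio; Controls: positive and negative controls per plate.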
RGS4 block: inhibitors of human RGS4; HEK293 M3R/RGS4 inducible, Fluo-4 calcium flux; hits give high values; triggered by carbachol at its EC20; B-score at 10 µM; hit rate 0.45% among 310,000; AID 463165;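 active = B-score, a plate-corrected calcium signal, over three deviations above library mean, with baseline fluorescence within five deviations of library mean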;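 also: RGS4 expression induced by doxycycline in cells with stable M3 receptor; B-score is computed from the integrated fluorescence ratio over baseline after carbachol; higher B-score means a larger calcium signal and so more RGS4 inhibition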
Target sequence (P49798 whole entry, looked up): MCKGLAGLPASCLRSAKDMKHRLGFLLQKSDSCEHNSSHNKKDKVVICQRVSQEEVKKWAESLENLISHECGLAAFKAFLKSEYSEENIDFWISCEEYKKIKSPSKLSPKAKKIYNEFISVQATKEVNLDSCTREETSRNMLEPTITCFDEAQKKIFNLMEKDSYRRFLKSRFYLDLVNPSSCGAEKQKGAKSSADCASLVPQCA
MrgX1 allo act: allosterically activates human MrgX1 receptor signaling | MrgX1-HEK293, Fluo-4 calcium flux, FDSS; hits give high values | hit rate 0.63% among 310,000 | B-score at 10 µM | AID 588675 | Q96LB2;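 active = plate-corrected calcium response at least 3 library SD above typical, normal starting fluorescence, not activating the receptor alone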;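 also: compound read alongside a low EC10 to EC30 dose of BAM8-22 agonist; peak minus trough fluorescence over baseline measured at the second addition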
RGS4 act: RGS4 potentiation or activation; hit rate 0.92% among 310,000; HEK293 M3R/inducible RGS4, carbachol calcium flux Fluo4; hits give low values; AID 463111; B-score at 10 µM;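 active = B-score of the integrated calcium signal more than 4 SD below the library mean, with starting fluorescence not abnormally high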;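 also: negative B-score means reduced calcium response which marks RGS4 activation or potentiation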
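Reagent: ECmax carbachol challenge; Test system: M3R-expressing HEK293 line, RGS4 induced by doxycycline; Schedule: overnight RGS4 induction, 30 min dye load 37 °C, 20 min compound RT; Detection: calcium dye Fluo4 fluorescence; Read-out: Agonist-evoked peak-minus-minimum fluorescence over baseline, integrated ratio, B score.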
MrgX1 antag: antagonists of human MrgX1 receptor; MRGX1-HEK293 calcium flux, Fluo-4, BAM8-22 antagonism; hits give low values; B-score at 10 µM; hit rate 1.3% among 310,000; AID 588676;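 active = calcium-response B-score plate-corrected more than 3 library SD below zero, starting fluorescence within 5 deviations, no agonist response on first addition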;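 also: peak minus trough fluorescence over baseline after final BAM8-22 challenge near maximal dose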
Large screens that a line does not name were inactive.

Cc1cc(C)c(C)c(OCC(=O)O/N=C(\N)c2ccncc2)c1	MrgX1 allo act 9.8
CSc1nc(SCC(=O)NCc2ccco2)c2c3c(sc2n1)CN(C)CC3	none
Cc1ccc(-n2cc(-c3ccc([N+](=O)[O-])cc3)[nH]c2=S)c(C)c1	MrgX1 allo act 9.7
COC(=O)[C@@H]1C[C@@H]2CC[C@@H](O)C[C@@H]2N1Cc1ccccc1OS(=O)(=O)c1ccc(C)cc1	none
O=C(Cn1c(NCCCO)nc2ccccc21)c1cccs1	none
N#C[C@H]1C2OC2c2ccccc2N1C(=O)c1ccccc1 (stereo partly drawn)	MrgX1 antag -7.9
Cc1ccc(NS(=O)(=O)c2cc3c4c(cccc4c2)C(=O)NC3=O)cc1C	none
O=C(/C=C/c1cccc(Br)c1)NCC1CCCCC1	MrgX1 antag -7
CC1=NN(C(=O)c2ccccc2F)C(O)(c2ccc(Cl)cc2)C1 (stereo not drawn)	none
CCS(=O)(=O)C1=NSC2=NC(=O)/C(=C\c3ccc(OS(=O)(=O)c4ccccc4)c(OC)c3)C(=N)N21	MrgX1 allo act 33
Cc1nc2ccccc2c(=O)n1CCN1CCOCC1	RGS4 act -7.4
COc1cccc(-c2nn(-c3ccccc3)cc2C(=O)Nc2nccs2)c1	none
CSc1ccc(/C=C/C(=O)c2ccc(NC(C)=O)cc2)cc1	none
CCOC(=O)N1CCN(C(=O)c2ccc3c(=O)n(Cc4ccc(Cl)cc4)c(=S)[nH]c3c2)CC1	none
COc1ccc(C(C)=O)cc1CSCc1cc(C(C)=O)ccc1OC	none
CCC(CO)n1cnnc1-c1ccncc1 (stereo not drawn)	none
C/C(=N\O)c1ccccc1C(=O)O	MrgX1 antag -6.2
COC(=O)c1[nH]c2ccc(C)cc2c1NC(=O)CN1CCN(c2ccccc2)CC1	none
O=C1/C(=C\c2c(NCCOCCO)nc3ccccn3c2=O)SC(=S)N1Cc1ccco1	MrgX1 antag -14.9
Cc1ccc(C(C(=O)NC2CCCC2)N(Cc2ccccc2)C(=O)c2csnn2)o1 (stereo not drawn)	none
O=C(CSc1nnc(COc2ccc(Cl)cc2)o1)NC1CC2CCC1C2 (stereo not drawn)	MrgX1 antag -4.7
CCN(Cc1ccccc1)c1ccc(/C=C(\C#N)c2ccccn2)cc1	none
O=C(Nc1ccccc1C(=O)O)c1ccc(NC(=O)c2ccc(Br)o2)cc1	none
c1ccc(COc2ccc(CNCc3cccs3)cc2)cc1	RGS4 act -8.3
CCN(CC)CCN(Cc1cc2cc3c(cc2[nH]c1=O)OCO3)C(=S)NCCOC	none
CCNc1nc(CN2CCCCC2)nc2scc(-c3ccccc3)c12	RGS4 act -7.2
CCCC(=O)OCCNC(=O)c1cc2ccccc2oc1=O	MrgX1 antag -5.4
Cc1nn(C)cc1C(C(=O)NC1CCCCC1)N(C(=O)Cc1cccs1)c1ccc(C(C)C)cc1 (stereo not drawn)	MrgX1 ag 27
CC(=O)Nc1ccc(NC(=O)C(C)Sc2nc3ccccc3c(=O)n2CC2CCCO2)cc1 (stereo not drawn)	none
Oc1nc(Nc2cccc(Cl)c2)sc1/C=C1\C=Nc2ccccc21	none
C[C@H](O)[C@H](O)[C@H]1CNc2nc(N)[nH]c(=O)c2N1	MrgX1 antag -5.4
Cc1csc(N/N=C/c2ccc(O)c([N+](=O)[O-])c2)n1	MrgX1 antag -6
O=C(NCCO)c1ccc2nc(-c3ccco3)c(-c3ccco3)nc2c1	none
c1cc(CNc2ccc3c(c2)OCO3)ccn1	none
O=C(Nc1cc2c3c(c1)C1CCCC1CN3CC1CCCC21)c1ccccc1 (stereo not drawn)	RGS4 act -9.8, MrgX1 antag -13
CCOC(=O)c1c(NC(=O)CSc2c[nH]c3ccccc23)sc2c1CCC2	RGS4 act -7.1
CCC(C)(C)NC(=O)C(c1ccccc1Cl)N(Cc1cccnc1)C(=O)CCC(=O)Nc1cc(C)on1 (stereo not drawn)	none
CCCN(CCC)CCCNC(=S)Nc1ccc2nc(N3CCN(C)CC3)cc(C)c2c1	MrgX1 ag 29
C/C(=N\N(Cc1ccccc1)c1ccccc1)c1ccncc1	RGS4 act -9.2
CC(=O)Nc1ccc(C2=NN(C)C(=NCc3ccccc3)SC2)cc1	MrgX1 allo act 7.75
C=C(C)CN1C(=O)C2(OCCO2)c2cc(Br)ccc21	none
COc1cc(CN(C(=O)c2cccs2)C2CCS(=O)(=O)C2)cc(OC)c1OC (stereo not drawn)	none
CC(C)CC(=O)Nc1cccc(NC(=O)CC(C)C)n1	none
CN1CCN(CCCNC(=O)c2ccc(/C=C3\Sc4ccccc4N(Cc4ccc(F)cc4)C3=O)cc2)CC1	RGS4 act -7.5 (no result: MrgX1 ag, MrgX1 allo act, MrgX1 antag)
COc1ccc(C(=O)c2ccc(Cl)c([N+](=O)[O-])c2)cc1	MrgX1 allo act 7
Clc1ccccc1-c1nc(-c2ccncc2)no1	none
O=C(N/N=C/c1ccccn1)c1[nH]c2ccc([N+](=O)[O-])cc2c1-c1ccccc1	MrgX1 antag -5.1
CC(C)(C)C(=O)C(Cl)C(=O)Nc1ccccc1 (stereo not drawn)	RGS4 block 45
Cc1ccc(S(=O)(=O)N2CCC3(CC2)OCCN3S(=O)(=O)c2c(C)cc(C)cc2C)cc1	none
Cc1cccc(C(=O)NNC(=S)NC(=O)c2ccccc2)c1	MrgX1 ag 186
CCN(CC)CCCN=Cc1c(-c2ccccc2)[nH]n(-c2nc3ccccc3s2)c1=O	none
CCCCN(C(=O)c1cccc(S(=O)(=O)N2CCN(Cc3ccccc3)CC2)c1)c1ccccc1	MrgX1 antag -4.7
COc1ccc(CN(C(=O)c2cc3ccccc3oc2=O)C2CCCC2)cc1	MrgX1 antag -5
CCCNC(=O)c1ccccc1SCc1c(C)noc1C	none
CC[n+]1c(/C=C/Nc2ccccc2)oc2ccc(OC)cc21	MrgX1 antag -7.4
O=C(Nc1ccc(N2CCOCC2)c(Cl)c1)c1cc2ccccc2o1	RGS4 act -7.6
CCCNC(=O)c1nc(C)n(-c2cc(Cl)cc(Cl)c2)n1	none
COCCNC(=O)c1cccc(OC2CCN(Cc3ccccc3OCCO)CC2)c1	none
CC12CCC(C(=O)O)(c3nc4cc([N+](=O)[O-])ccc4nc31)C2(C)C (stereo not drawn)	none
CN1CCC(OC(=O)c2ccccc2Cl)CC1	RGS4 act -7.2
COC(=O)c1ccc2[nH]c3c(c2c1)CC(C)CC3 (stereo not drawn)	none
Cc1cccc(NC(=S)NC(=O)/C=C/c2ccco2)c1	MrgX1 allo act 9.1
COc1c(O)ccc(C2NC(=O)NC(C)=C2C(=O)Nc2ccccc2C)c1[N+](=O)[O-] (stereo not drawn)	none
Cc1nn(C)c(C(=O)Nc2cccc(Nc3ccccc3)c2)c1[N+](=O)[O-]	none
CCN(CC)S(=O)(=O)c1ccc(N2CCOCC2)c(NC(=O)CC23CC4CC(CC(Br)(C4)C2)C3)c1	none
COC(=O)[C@@]1(Cc2ccc(OC)cc2)[C@H]2c3cc(C(=O)N4CCCC4)n(Cc4c(CO)[nH]cc(C)c4=O)c3C[C@H]2CN1C(=O)c1ccccc1	MrgX1 antag -5.6
CNc1cc(CS(=O)c2ccccc2)nc(-c2ccccc2)n1 (stereo not drawn)	none

Assay outcomes as filed in PubChem.
